Activity calls are given as the source filed them. The calls are words filed in the database; no cut-off is given here.
Key:
[1] = Antioxidant activity assessed as inhibition of lipid peroxidation at 0.5 mM after 5 days by ferric-thiocyanate method; format: functional
Procedure, shortened: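 Linoleic acid peroxidation: 2.51% linoleic acid in EtOH mixed with 0.05 M phosphate buffer pH 7.0, EtOH and water. Sample added from 10 mM EtOH stock, 0.5 mM final. Capped vial kept in dark at 40 °C for 5 days. Aliquot diluted in 75% EtOH, ammonium thiocyanate and ferrous chloride in HCl added, A500 read after 3 min. Blank lacks compound.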

[2] = test system: Radical scavenging activity; experiment: Antioxidant activity assessed as DPPH radical scavenging activity at 0.02 mM; format: functional
Procedure, shortened: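 Sample in EtOH (0.02 mM final) added to 0.1 M acetate buffer pH 5.5 plus 0.5 mM DPPH in EtOH. Mixture stood 30 min at room temperature. Modified from a published DPPH method.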

## COc1cc(-c2c(O)c(C=O)cc3cc(OC)c(O)cc23)ccc1O
[1]
  Activity: Active
[2]
  Activity: Active

## COc1cc(-c2c3c(cc4cc(OC)c(O)cc24)C(=O)NC3)ccc1O
[1]
  Activity: Active
[2]
  Activity: Active

## COc1cc(-c2c3c(cc4cc(OC)c(O)cc24)C(=O)OC3)ccc1O
[1]
  Activity: Active
[2]
  Activity: Active

## COc1cc(-c2cc(C=O)cc3cc(OC)c(O)cc23)ccc1O
[1]
  Activity: Active
[2]
  Activity: Active

## COc1cc([C@H]2c3cc(O)c(OC)cc3C=C(C=O)[C@@H]2CO)ccc1O
[1]
  Activity: Active
[2]
  Activity: Active

## COc1cc([C@H]2c3c(ccc(O)c3OC)C=C(C=O)[C@@H]2CO)ccc1O
[1]
  Activity: Active
[2]
  Activity: Active

Source: ChEMBL document CHEMBL1148978, “Lignan derivatives and a norditerpene from the seeds of Vitex negundo” (J Nat Prod, 2004)
